Legend:
[1] = biological target: T1, Glucose-6-phosphate 1-dehydrogenase (Plasmodium falciparum, UniProt Q25856); assay: Inhibition of Plasmodium falciparum glucose-6-phosphate dehydrogenase after 45 mins by orthogonal assay
T1 sequence (Q25856 whole entry): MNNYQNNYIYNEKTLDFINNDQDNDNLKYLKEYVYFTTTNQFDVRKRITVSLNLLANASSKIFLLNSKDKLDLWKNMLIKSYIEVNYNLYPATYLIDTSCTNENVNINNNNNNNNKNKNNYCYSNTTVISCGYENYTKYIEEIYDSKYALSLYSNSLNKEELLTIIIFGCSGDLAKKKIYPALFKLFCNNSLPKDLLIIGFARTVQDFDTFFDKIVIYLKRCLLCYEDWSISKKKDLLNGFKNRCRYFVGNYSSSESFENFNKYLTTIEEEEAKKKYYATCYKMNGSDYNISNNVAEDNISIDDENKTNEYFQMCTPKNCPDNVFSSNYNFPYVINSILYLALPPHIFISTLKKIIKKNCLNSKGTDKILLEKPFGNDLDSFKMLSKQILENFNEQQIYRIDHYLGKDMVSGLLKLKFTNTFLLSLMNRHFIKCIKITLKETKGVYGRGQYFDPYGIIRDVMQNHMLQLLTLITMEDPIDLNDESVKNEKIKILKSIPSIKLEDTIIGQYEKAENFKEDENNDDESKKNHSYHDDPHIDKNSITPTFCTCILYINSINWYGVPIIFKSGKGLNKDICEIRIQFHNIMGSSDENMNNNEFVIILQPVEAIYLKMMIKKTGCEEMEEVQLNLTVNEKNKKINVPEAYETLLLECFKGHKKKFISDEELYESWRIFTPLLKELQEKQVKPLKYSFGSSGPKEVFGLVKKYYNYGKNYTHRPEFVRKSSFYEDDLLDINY
In short: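 Direct NADPH read without coupling: PfGluPho (0.4 μg/mL enzyme solution) in 50 mM Tris pH 7.5, 0.005% Tween 20, 1 mg/mL BSA; substrate 40 μM G6P, 6 μM NADP+, 6.6 mM MgCl2.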

[2] = biological target: T1, Glucose-6-phosphate 1-dehydrogenase; assay: Inhibition of Plasmodium falciparum glucose-6-phosphate dehydrogenase after 2 hrs by resazurin/diaphorasecoupled assay
[3] = biological target: Glucose-6-phosphate 1-dehydrogenase (Homo sapiens, UniProt P11413); assay: Inhibition of human glucose-6-phosphate dehydrogenase after 90 mins by resazurin/diaphorasecoupled assay
In short: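 Dose response with a top final concentration of […] and 0.8% final DMSO, in 50 mM Tris pH 7.5, 0.005% Tween 20 and 1 mg/mL BSA. The enzyme solution held 0.05 μg/mL hG6PD. The substrate solution held 0.64 mM G6P, 12 μM NADP+, 6.6 mM MgCl2, 2 U/mL diaphorase and 0.28 mM resazurin.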

Sequence of Glucose-6-phosphate 1-dehydrogenase (Homo sapiens, UniProt P11413) (P11413 whole entry): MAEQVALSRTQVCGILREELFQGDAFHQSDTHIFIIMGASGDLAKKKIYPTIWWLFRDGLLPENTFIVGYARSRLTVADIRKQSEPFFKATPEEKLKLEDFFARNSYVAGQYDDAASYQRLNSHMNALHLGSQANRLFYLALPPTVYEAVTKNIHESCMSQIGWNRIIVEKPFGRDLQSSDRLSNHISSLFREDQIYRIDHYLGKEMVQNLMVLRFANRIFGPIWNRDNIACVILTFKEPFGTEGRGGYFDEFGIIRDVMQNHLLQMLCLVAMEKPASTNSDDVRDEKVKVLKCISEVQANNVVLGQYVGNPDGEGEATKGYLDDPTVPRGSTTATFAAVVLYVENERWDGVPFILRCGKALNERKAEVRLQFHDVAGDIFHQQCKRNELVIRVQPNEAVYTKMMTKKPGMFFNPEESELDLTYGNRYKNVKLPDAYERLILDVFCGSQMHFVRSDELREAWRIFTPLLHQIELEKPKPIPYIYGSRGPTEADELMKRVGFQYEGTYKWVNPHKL

SMILES | IC50 [1] | IC50 [2] | IC50 [3]
CCN1CCC[C@H]1CNC(=O)c1ccc2c(c1)NC(=O)/C(=C/c1ccccc1F)S2 | 4.7 µM | 6.6 µM | > 80 µM
CCN1CCCC1CNC(=O)c1ccc2c(c1)NC(=O)/C(=C/c1cccc(F)c1F)S2 (configuration not stated) |  |  | > 80 µM
CC(C)(C)OC(=O)N1CCCC1CNC(=O)c1ccc2c(c1)NC(=O)/C(=C/c1ccccc1F)S2 (configuration not stated) | 24.4 µM | > 80 µM | > 80 µM
NC1CCN(C(=O)c2ccc3c(c2)NC(=O)/C(=C/c2ccccc2F)S3)C1 (configuration not stated) | 35 µM | 45 µM | > 80 µM
CCN(CC)CCNC(=O)c1ccc2c(c1)NC(=O)/C(=C/c1ccccc1)S2 | 18.4 µM | 8.8 µM | > 80 µM
COc1ccc(/C=C2\Sc3ccc(C(=O)NCCN4CCCCCC4)cc3NC2=O)cc1 | > 80 µM | > 80 µM | > 80 µM
CCN(CC)CCNC(=O)c1ccc2c(c1)NC(=O)/C(=C/c1cccc(C)c1)S2 |  |  | > 80 µM
CCN1CCCC1CNC(=O)c1ccc2c(c1)NC(=O)CS2 (configuration not stated) |  | > 80 µM | 
CCN(CC)CCNC(=O)c1ccc2c(c1)NC(=O)/C(=C/c1ccccc1Cl)S2 | 44.9 µM | 16.2 µM | > 80 µM
CCN1CCCC1CNC(=O)c1ccc2c(c1)NC(=O)/C(=C/c1ccccc1Cl)S2 (configuration not stated) | 3.3 µM | 2.56 µM | > 80 µM
CCN(CC)CCNC(=O)c1ccc2c(c1)NC(=O)/C(=C/c1ccccc1F)S2 (stereo in doubt; 21) | 9.4 µM | 7.4 µM | > 80 µM
O=C1Nc2cc(C(=O)NCc3ccccc3)ccc2S/C1=C\c1ccccc1F | > 80 µM | > 80 µM | > 80 µM
CCN1CCCC1CNC(=O)c1ccc2c(c1)NC(=O)/C(=C/c1cccc3ccccc13)S2 (configuration not stated) | 4.2 µM | 4.28 µM | > 80 µM
CCN1CCCC1CNC(=O)c1ccc2c(c1)NC(=O)/C(=C/c1ccccc1OC)S2 (configuration not stated) | 11.3 µM | 9.79 µM | > 80 µM
CCN1CCCC1CNC(=O)c1ccc2c(c1)NC(=O)C(Cc1ccccc1F)S2 (configuration not stated) |  | > 80 µM | > 80 µM
O=C1Nc2cc(C(=O)NCCN3CCCCC3)ccc2S/C1=C\c1ccccc1F | 24 µM | 21.6 µM | > 80 µM
CN(C)CCNC(=O)c1ccc2c(c1)NC(=O)/C(=C/c1ccccc1F)S2 (stereo in doubt; 17) |  |  | > 80 µM
CCN(CC)CCNC(=O)c1ccc2c(c1)NC(=O)/C(=C/c1ccc(OC)c(OC)c1)S2 | 24.5 µM | 60 µM | > 80 µM
COc1ccc(/C=C2\Sc3ccc(C(=O)NCCN(C)C)cc3NC2=O)cc1 | > 80 µM | > 80 µM | > 80 µM
O=C1Nc2cc(C(=O)NCCCN3CCCC3)ccc2S/C1=C\c1cccc(Cl)c1 |  |  | > 80 µM
Cc1cccc(/C=C2\Sc3ccc(C(=O)NCCN4CCCC4)cc3NC2=O)c1 | 8.8 µM | 11.8 µM | > 80 µM
CCN1CCCC1CNC(=O)c1ccc2c(c1)NC(=O)/C(=C/c1ccccc1C)S2 (configuration not stated) | 5.01 µM | 5.93 µM | > 80 µM
CN(C)CCNC(=O)c1ccc2c(c1)NC(=O)/C(=C/c1cccc(Cl)c1)S2 | 43.6 µM | 60 µM | > 80 µM
O=C1Nc2cc(C(=O)NCCN3CCCC3)ccc2S/C1=C\c1ccccc1F (stereo in doubt; 28) |  |  | > 80 µM

SMILES | IC50 [1] | IC50 [2] | IC50 [3]
CCN1CCCC1CNC(=O)c1ccc2c(c1)NC(=O)/C(=C/c1ccc3ccccc3c1)S2 (configuration not stated) | 2.88 µM | 2.39 µM | > 80 µM
CCN1CCCC1CNC(=O)c1ccc2c(c1)NC(=O)/C(=C/c1cccc(F)c1)S2 (configuration not stated) |  |  | > 80 µM
CCCN(CCC)CCNC(=O)c1ccc2c(c1)NC(=O)/C(=C/c1ccc(C)cc1)S2 | 45.9 µM | > 80 µM | > 80 µM
CCN1CCCC1CNC(=O)c1ccc2c(c1)NC(=O)/C(=C/c1ccc(F)cc1)S2 (configuration not stated) | 2.06 µM | 1.41 µM | > 80 µM
O=C1Nc2cc(C(=O)NCC3CCCN3)ccc2S/C1=C\c1ccccc1F (configuration not stated) |  |  | > 80 µM
CCN(CC)CCNC(=O)c1ccc2c(c1)NC(=O)/C(=C/c1ccccc1F)S2 (stereo in doubt; 22) | 4.8 µM | 6.9 µM | > 80 µM
O=C1Nc2cc(C(=O)NCCN3CCOCC3)ccc2S/C1=C\c1ccccc1F | > 80 µM | > 80 µM | > 80 µM
CCN1CCCC1CNC(=O)c1ccc2c(c1)NC(=O)/C(=C/c1ccc(C)cc1)S2 (configuration not stated) |  |  | > 80 µM
O=C1Nc2cc(C(=O)NCCN3CCCCCC3)ccc2S/C1=C\c1ccccc1Cl | > 80 µM | 40.9 µM | > 80 µM
CN1CCCC1CCNC(=O)c1ccc2c(c1)NC(=O)/C(=C/c1ccccc1F)S2 (configuration not stated) | 45.2 µM | 22.7 µM | > 80 µM
O=C1Nc2cc(C(=O)NCCN3CCCC3)ccc2S/C1=C\c1ccccc1Cl | > 80 µM | 11.1 µM | > 80 µM
CCN1CCCC1CNC(=O)c1ccc2c(c1)NC(=O)/C(=C/c1ccccc1)S2 (configuration not stated) |  |  | > 80 µM
O=C1Nc2cc(C(=O)NCCCN3CCCC3)ccc2S/C1=C\c1ccccc1 | 22.3 µM | 9.3 µM | > 80 µM
COc1ccc(/C=C2\Sc3ccc(C(=O)NCCN4CCCC4)cc3NC2=O)cc1 | > 80 µM | 49.7 µM | > 80 µM
CN(C)c1ccccc1CNC(=O)c1ccc2c(c1)NC(=O)/C(=C/c1ccccc1F)S2 | 67.8 µM | > 80 µM | > 80 µM
CN(C)CCNC(=O)c1ccc2c(c1)NC(=O)/C(=C/c1ccccc1F)S2 (stereo in doubt; 16) |  |  | > 80 µM
O=C1Nc2cc(C(=O)NCCN3CCCCCC3)ccc2S/C1=C\c1ccccc1F | 11 µM | 46.6 µM | > 80 µM
CCCN1CCCC1CNC(=O)c1ccc2c(c1)NC(=O)/C(=C/c1ccccc1F)S2 (configuration not stated) |  |  | > 80 µM
CCN1CCCC1CNC(=O)c1ccc2c(c1)NC(=O)/C(=C/c1ccccc1F)S2 (racemic) | 1.37 µM | 1.75 µM | > 80 µM
O=C1Nc2cc(C(=O)NCCN3CCCC3)ccc2S/C1=C\c1ccccc1F (stereo in doubt; 29) |  |  | > 80 µM
CCN1CCCC1CNC(=O)c1ccc2c(c1)NC(=O)/C(=C/c1c(F)cccc1F)S2 (configuration not stated) |  |  | > 80 µM
COc1cccc(/C=C2\Sc3ccc(C(=O)NCCN4CCCCCC4)cc3NC2=O)c1 | 58.5 µM | > 80 µM | > 80 µM
CCCN(CCC)CCNC(=O)c1ccc2c(c1)NC(=O)/C(=C/c1ccccc1)S2 | 27.2 µM | > 80 µM | > 80 µM

From ChEMBL document CHEMBL2169798, “Discovery of a Plasmodium falciparum glucose-6-phosphate dehydrogenase 6-phosphogluconolactonase inhibitor (R,Z)-N-((1-ethylpyrrolidin-2-yl)methyl)-2-(2-fluorobenzylidene)-3-oxo-3,4-dihydro-2H-benzo[b][1,4]thiazine-6-carboxamide (ML276) that reduces parasite growth in vitro” (J Med Chem, 2012)
